From ChEMBL document CHEMBL1129630, “Synthesis and structure-activity relationships of retinoid X receptor selective diaryl sulfide analogs of retinoic acid” (J Med Chem, 1996)
Substitutions are numbered along the chain they refer to.

Experiments:
[1] = target: T1, Retinoic acid receptor RXR-gamma (Homo sapiens, UniProt P48443); experiment: Transcriptional activation of Retinoid X receptor RXR gamma; design: species or system Cercopithecidae
T1 sequence (P48443 whole entry): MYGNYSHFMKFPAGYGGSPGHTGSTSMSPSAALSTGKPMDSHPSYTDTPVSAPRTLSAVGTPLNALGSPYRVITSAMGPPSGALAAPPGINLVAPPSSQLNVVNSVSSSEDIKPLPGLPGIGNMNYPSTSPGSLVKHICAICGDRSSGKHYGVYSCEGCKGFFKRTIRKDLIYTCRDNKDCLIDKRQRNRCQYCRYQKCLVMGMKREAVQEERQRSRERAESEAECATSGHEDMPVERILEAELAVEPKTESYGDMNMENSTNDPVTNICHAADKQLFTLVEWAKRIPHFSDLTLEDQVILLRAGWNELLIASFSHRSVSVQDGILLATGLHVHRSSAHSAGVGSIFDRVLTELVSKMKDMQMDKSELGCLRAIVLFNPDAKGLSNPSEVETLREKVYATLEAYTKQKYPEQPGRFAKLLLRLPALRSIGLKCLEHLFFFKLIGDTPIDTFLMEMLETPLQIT
Summary of the method: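 CV-1 cells transiently cotransfected with the receptor construct and a reporter gene, with induced transcription measured. Activity is normalized to all-trans RA.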

[2] = target: T2, Retinoic acid receptor RXR-beta (Mus musculus, UniProt P28704); experiment: Dissociation constant for binding to Retinoid X receptor beta
T2 sequence (P28704 whole entry): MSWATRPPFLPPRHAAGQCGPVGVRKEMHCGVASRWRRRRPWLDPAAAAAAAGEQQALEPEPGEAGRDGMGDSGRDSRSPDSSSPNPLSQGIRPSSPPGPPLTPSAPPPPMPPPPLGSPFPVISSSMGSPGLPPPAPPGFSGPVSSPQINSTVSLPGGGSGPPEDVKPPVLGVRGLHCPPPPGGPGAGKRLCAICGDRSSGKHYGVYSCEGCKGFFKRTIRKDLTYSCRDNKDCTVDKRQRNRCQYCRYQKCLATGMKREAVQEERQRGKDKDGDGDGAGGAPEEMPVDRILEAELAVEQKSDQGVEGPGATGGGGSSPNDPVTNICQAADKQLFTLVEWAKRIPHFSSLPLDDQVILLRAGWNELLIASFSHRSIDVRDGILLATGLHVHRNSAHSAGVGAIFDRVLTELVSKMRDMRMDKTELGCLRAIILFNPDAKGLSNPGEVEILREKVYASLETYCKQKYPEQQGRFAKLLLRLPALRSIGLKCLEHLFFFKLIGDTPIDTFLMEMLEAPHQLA
Summary of the method: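 Competitive binding assay measuring displacement at the RXRβ receptor subtype.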

[3] = target: T3, Retinoic acid receptor RXR-gamma (Mus musculus, UniProt P28705); experiment: Dissociation constant for binding to Retinoid X receptor gamma
T3 sequence (P28705 whole entry): T1 sequence (P48443 whole entry) with A13T, Y15F, A31V, S34P, T228S, G230S, M258V, T450S
Summary of the method: (§1)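 Competitive binding assays against each receptor subtype, with Kd values taken from competition.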

[4] = target: T4, Retinoic acid receptor alpha (Mus musculus, UniProt P11416); experiment: Dissociation constant for binding to Retinoic acid receptor alpha; format: single protein; summary of the method: as §1
T4 sequence (P11416 whole entry): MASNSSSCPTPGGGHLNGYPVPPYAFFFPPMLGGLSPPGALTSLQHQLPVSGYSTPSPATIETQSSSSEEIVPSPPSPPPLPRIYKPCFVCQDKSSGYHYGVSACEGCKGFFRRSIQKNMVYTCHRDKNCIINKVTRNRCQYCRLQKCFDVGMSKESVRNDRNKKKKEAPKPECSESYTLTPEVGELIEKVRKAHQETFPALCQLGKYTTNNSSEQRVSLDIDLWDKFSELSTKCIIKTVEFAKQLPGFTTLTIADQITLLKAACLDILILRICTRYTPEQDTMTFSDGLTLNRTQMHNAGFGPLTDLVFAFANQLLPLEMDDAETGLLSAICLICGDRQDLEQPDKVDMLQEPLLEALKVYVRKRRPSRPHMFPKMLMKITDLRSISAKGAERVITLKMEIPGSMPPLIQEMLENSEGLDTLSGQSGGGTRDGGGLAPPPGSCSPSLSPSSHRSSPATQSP

[5] = target: T5, Retinoic acid receptor gamma (Mus musculus, UniProt P18911); experiment: Dissociation constant for binding to Retinoic acid receptor gamma; summary of the method: as §1
T5 sequence (P18911 whole entry): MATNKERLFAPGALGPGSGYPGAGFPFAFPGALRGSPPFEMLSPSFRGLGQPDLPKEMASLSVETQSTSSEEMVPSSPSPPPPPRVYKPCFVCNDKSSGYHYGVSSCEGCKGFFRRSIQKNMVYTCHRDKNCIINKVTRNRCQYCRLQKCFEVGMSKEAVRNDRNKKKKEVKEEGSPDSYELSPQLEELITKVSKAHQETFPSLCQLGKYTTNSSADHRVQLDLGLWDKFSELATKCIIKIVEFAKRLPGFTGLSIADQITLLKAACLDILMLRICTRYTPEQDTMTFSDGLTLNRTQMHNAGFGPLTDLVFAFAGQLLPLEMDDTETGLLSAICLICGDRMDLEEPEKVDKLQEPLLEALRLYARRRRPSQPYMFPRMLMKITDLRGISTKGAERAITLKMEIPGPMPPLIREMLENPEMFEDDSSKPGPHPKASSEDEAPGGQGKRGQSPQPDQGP

EC50 [1]	Kd [2]	Kd [3]	Kd [4]	Kd [5]	Compound
42 nM	87 nM	–	–	–	Cc1cc2c(cc1Sc1ccc(C(=O)O)cn1)C(C)(C)CCC2(C)C
–	–	3.99 µM	> 10 µM	10 µM	Cc1cc2c(cc1S(=O)(=O)c1ccc(C(=O)O)cc1)C(C)(C)CCC2(C)C
280 nM	–	–	> 10 µM	10 µM	Cc1cc2c(cc1Sc1ccc(C(=O)O)cc1)C(C)(C)CCC2(C)C

More lines, now with the values behind:

Compound	EC50 [1]	Kd [2]	Kd [3]	Kd [4]	Kd [5]
Cc1cc2c(cc1Sc1ncc(C(=O)O)s1)C(C)(C)CCC2(C)C	1900 nM	1000 nM	1 µM	1 µM	1 µM
CC1(C)CCC(C)(C)c2cc(Sc3ccc(C(=O)O)cc3)ccc21	–	3090 nM	–	4.08 µM	> 10 µM
Cc1cc2c(cc1[S+]([O-])c1ccc(C(=O)O)cc1)C(C)(C)CCC2(C)C (stereo unspecified)	1600 nM	> 10000 nM	> 10 µM	> 10 µM	10 µM
